ChEMBL document CHEMBL3425405, “Discovery of Small Molecules for Up-Regulating the Translation of Antiamyloidogenic Secretase, a Disintegrin and Metalloproteinase 10 (ADAM10), by Binding to the G-Quadruplex-Forming Sequence in the 5' Untranslated Region (UTR) of Its mRNA” (J Med Chem, 2015)
Activity calls are given as the source filed them. No cut-off for these calls is given here.

What was measured:
[1] = Binding affinity to 5'-end biotinylated ADAM10 A10-RNA QGRS (unknown origin) by surface plasmon resonance assay method
Procedure, shortened: (§1)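 SPR with 5′-biotinylated A10-RNA-Wt or A10-RNA-Mut immobilized on a neutravidin chip in running buffer (50 mM Tris-HCl pH 7.5, 100 mM KCl). Ligand serial dilutions in running buffer injected at 20 μL/min for association, then dissociation. Chip regenerated with 50 mM NaOH between runs.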

[2] = Binding affinity to 5'-end biotinylated ADAM10 A10-mutant RNA QGRS (unknown origin) by surface plasmon resonance assay method; procedure, shortened: as §1
[3] = Toxicity against APP expressing HEK cells assessed as reduction in cell viability after 48 hrs by MTT assay; format: cell-based, HEK293; settings: human
HeLa = assay: Binding affinity to ADAM10 A10-RNA QGRS (unknown origin) transfected in human HeLa cells assessed as increase in ADAM10 translation efficiency at 2 uM after 24 hrs by Renilla/firefly dual luciferase reporter assay; format: cell-based
Procedure, shortened: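 HeLa cells transfected with 0.8 μg A10-Wt, A10-Mut or A10-Del plasmid (G-quadruplex motif upstream of Renilla in psiCHECK-2). Screening: 24 h at a single 2 μM concentration. Follow-up: plasmid for 12 h, then 0, 0.5, 1 or 2.5 μM for 24 h. Renilla normalized to firefly, relative to untreated control; mean ± SD of three independent measurements.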

[4] = Toxicity against human HeLa cells assessed as reduction in cell viability after 24 hrs by MTT assay; format: cell-based

Kd [1] [µM]	Activity [2]	SMILES	IC50 at 48 h [3] [µM]	Activity (HeLa) [%]	IC50 at 24 h [4] [µM]
> 50	inactive	CCn1c2ccccc2c2cc(/C=C/c3cc(N4CCN(C)CC4)c4ccccc4n3)ccc21			
18	inactive	COc1cc(/C=C/c2ccc3ccccc3[n+]2C)ccc1F			
33.3	inactive	CN1CCN(c2cc(/C=C/c3ccccc3)[n+](C)c3ccccc23)CC1	36.3	91.5	> 50
32.1	inactive	CCn1c2ccccc2c2cc(/C=C/c3cc(N4CCN(CCO)CC4)c4ccccc4[n+]3C)ccc21			
15.8	inactive	C[n+]1c(/C=C/c2ccc(N3CCOCC3)cc2)ccc2ccccc21	23.3	92	43.4
3.4	inactive	C[n+]1c(/C=C/c2cc3ccccc3[nH]2)ccc2ccccc21	12.4	119	> 50
27.1	inactive	COc1cc(/C=C/c2cc(N3CCOCC3)c3ccccc3[n+]2C)cc(OC)c1O			
> 50	inactive	CCn1c2ccccc2c2cc(/C=C/c3ccc4ccccc4n3)ccc21			
> 50	inactive	CCn1c2ccccc2c2cc(/C=C/c3cc(N4CCCCC4)c4ccccc4n3)ccc21			
> 50	inactive	C[n+]1c(/C=C/c2ccccc2)ccc2ccccc21	> 50	101	> 50

More lines, now with the values behind:

SMILES	Kd [1] [µM]	Activity [2]	IC50 at 48 h [3] [µM]	Activity (HeLa) [%]	IC50 at 24 h [4] [µM]
CCn1c2ccccc2c2cc(/C=C/c3cc(N4CCN(CCCN(C)C)CC4)c4ccccc4[n+]3C)ccc21	45	inactive			
C[n+]1c(/C=C/c2cc([N+](=O)[O-])ccc2O)cc(N2CCOCC2)c2ccccc21	> 50	inactive			17.3
C[n+]1c(/C=C/c2cc([N+](=O)[O-])ccc2O)cc(N2CCCCC2)c2ccccc21	> 50	inactive			
CCn1c2ccccc2c2cc(/C=C/c3cc(N4CCCCC4)c4ccccc4[n+]3C)ccc21	> 50	inactive			
COc1cc(/C=C/c2cc(N3CCN(C)CC3)c3ccccc3[n+]2C)cc(OC)c1OC	10.9	inactive			
C[n+]1c(/C=C/c2ccc(O)cc2)ccc2ccccc21	15.9	inactive			
CCn1c2ccccc2c2cc(/C=C/c3cc(N4CCN(CCN(C)C)CC4)c4ccccc4[n+]3C)ccc21	> 50	inactive			
COc1cc(/C=C/c2ccc3ccccc3[n+]2C)cc(OC)c1OC	9.3	inactive			
CN1CCN(c2cc(/C=C/c3cc4ccccc4[nH]3)[n+](C)c3ccccc23)CC1	1.8	inactive	18.6	116	> 50
C[n+]1c(/C=C/c2cc([N+](=O)[O-])ccc2O)ccc2ccccc21	46.3	inactive			
CN1CCN(c2cc(/C=C/c3cc([N+](=O)[O-])ccc3O)[n+](C)c3ccccc23)CC1	16.3	inactive	21.5	98.7	> 50
COc1cc(/C=C/c2ccc3ccccc3[n+]2C)cc(OC)c1O	20.5	inactive			
CN1CCN(c2cc(/C=C/c3ccc(O)cc3)[n+](C)c3ccccc23)CC1	8.4	inactive			
CN1CCN(c2cc(/C=C/c3ccc(N4CCOCC4)cc3)nc3ccccc23)CC1	47.6	inactive			
COc1cc(/C=C/c2cc(N3CCCCC3)c3ccccc3[n+]2C)cc(OC)c1O	25	inactive			
COc1cc(/C=C/c2cc(N3CCN(C)CC3)c3ccccc3[n+]2C)ccc1N1CCOCC1	33	inactive			
CN1CCN(c2cc(/C=C/c3ccc(N4CCOCC4)cc3)[n+](C)c3ccccc23)CC1	2.6	inactive	29.3	137	> 50
COc1cc(/C=C/c2cc(N3CCN(C)CC3)c3ccccc3[n+]2C)ccc1F	11.7	inactive			
COc1cc(/C=C/c2ccc3ccccc3[n+]2C)ccc1N1CCOCC1	28.2	inactive	49.1	102	32.8
COc1cc(/C=C/c2cc(N3CCN(C)CC3)c3ccccc3[n+]2C)cc(OC)c1O	16.5	inactive	25.8	108	> 50
